# Measured values published in ChEMBL document CHEMBL4138228, “Substituted carbamothioic amine-1-carbothioic thioanhydrides as novel trichomonicidal fungicides: Design, synthesis, and biology” (Eur J Med Chem, 2018).
# Experiments:
# [1] = Selectivity index, ratio of IC50 for human HeLa cells to MIC for metronidazole-susceptible Trichomonas vaginalis; type: toxicity; conditions: read-out: Selectivity Index
# HeLa = assay: Cytotoxicity against human HeLa cells after 24 hrs by MTT assay; type: cell-based
# Sporothrix schenckii = assay: Antifungal activity against Sporothrix schenckii after 48 hrs by broth microdilution method; type: functional
# How it was run: (§1)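 Broth microdilution per NCCLS guidelines in MOPS-buffered RPMI 1640; starting inoculum 1-5 x 10^3 CFU/mL; plates incubated at 35 °C; MIC recorded after 48 h; fluconazole as reference; experiments repeated three times.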
# Cryptococcus neoformans = assay: Antifungal activity against Cryptococcus neoformans after 48 hrs by broth microdilution method; type: functional; how it was run: as §1
# Plasmodium falciparum [2] = assay: Antimalarial activity against chloroquine-sensitive Plasmodium falciparum 3D7 infecetd in RBC after 72 hrs by SYBR Green dye-based fluorescence assay; type: functional, organism-based; conditions: 3D7, Erythrocyte
# [3] = tested on: Trichophyton mentagrophytes; assay: Antifungal activity against Trichophyton mentagrophytes after 48 hrs by broth microdilution method; type: functional; how it was run: as §1
# Trichomonas vaginalis [4] = assay: Potency index, ratio of metronidazole MIC to test compound MIC for metronidazole-resistant Trichomonas vaginalis CDC085 ATCC 50143; type: functional
# Nakaseomyces glabratus = assay: Antifungal activity against Candida glabrata ATCC 2001 after 48 hrs by broth microdilution method; type: functional; conditions: ATCC 2001, 48 h; how it was run: as §1
# Trichomonas vaginalis [5] = assay: Potency index, ratio of metronidazole MIC to test compound MIC for metronidazole-susceptible Trichomonas vaginalis; type: functional
# Trichomonas vaginalis [6] = assay: Antitrichomonas activity against metronidazole-resistant Trichomonas vaginalis CDC085 ATCC 50143 assessed as decrease in cell viability after 48 hrs by trypan blue exclusion method; type: functional; conditions: CDC085 ATCC 50143, 48 h
# Candida albicans [7] = assay: Antifungal activity against Candida albicans ATCC 10231 after 48 hrs by broth microdilution method; type: functional; conditions: ATCC 10231, 48 h; how it was run: as §1
# Trichomonas vaginalis [8] = assay: Antitrichomonas activity against metronidazole-susceptible Trichomonas vaginalis assessed as decrease in cell viability after 48 hrs by trypan blue exclusion method; type: functional
# Candida albicans [9] = assay: Antifungal activity against Candida albicans ATCC 66027 after 48 hrs by broth microdilution method; type: functional; conditions: ATCC 66027, 48 h; how it was run: as §1
# Candida albicans [10] = assay: Antifungal activity against Candida albicans patient isolate after 48 hrs by broth microdilution method; type: functional; how it was run: as §1
# Candida albicans [11] = assay: Antifungal activity against Candida albicans ATCC 14053 after 48 hrs by broth microdilution method; type: functional; conditions: ATCC 14053, 48 h; how it was run: as §1
# Plasmodium falciparum [12] = assay: Antimalarial activity against chloroquine-resistant Plasmodium falciparum K1 infecetd in RBC after 72 hrs by SYBR Green dye-based fluorescence assay; type: functional, organism-based; conditions: K1, Erythrocyte
# Candida albicans [13] = assay: Antifungal activity against Candida albicans MTCC 183 after 48 hrs by broth microdilution method; type: functional; conditions: MTCC 183, 48 h; how it was run: as §1
# [14] = Selectivity index, ratio of IC50 for human HeLa cells to MIC for metronidazole-resistant Trichomonas vaginalis CDC085 ATCC 50143; type: toxicity; conditions: read-out: Selectivity Index
# Candida parapsilosis = assay: Antifungal activity against Candida parapsilosis ATCC 22019 after 48 hrs by broth microdilution method; type: functional; conditions: Lodderomyces parapsilosis, ATCC 22019, 48 h; how it was run: as §1
Compound,selectivity ratio [1],IC50 (HeLa) [µM],MIC (Sporothrix schenckii) [µM],MIC (Cryptococcus neoformans) [µM],IC50 (Plasmodium falciparum [2]) [µM],MIC [3] [µM],Ratio (Trichomonas vaginalis [4]),MIC (Nakaseomyces glabratus) [µM],Ratio (Trichomonas vaginalis [5]),MIC (Trichomonas vaginalis [6]) [µM],MIC (Candida albicans [7]) [µM],MIC (Trichomonas vaginalis [8]) [µM],MIC (Candida albicans [9]) [µM],MIC (Candida albicans [10]) [µM],MIC (Candida albicans [11]) [µM],IC50 (Plasmodium falciparum [12]) [µM],MIC (Candida albicans [13]) [µM],selectivity ratio [14],MIC (Candida parapsilosis) [µM]
CN(C)C(=S)SC(=S)N1CCN(C(=O)c2ccco2)CC1,130,2380,72.9,146,0.79,72.9,1.3 - 9.5,146,1 - 3.8,146,146,18.2,72.9,146,146,1.76,72.9,16,146
CN(C)C(=S)SC(=S)N1CCN(c2cccc(Cl)c2Cl)CC1,25,1590,15.9,127,–,15.9,1.3 - 9.5,> 127,–,127,> 127,63.5,> 127,31.7,> 127,–,63.5,12,31.7
CCSC(=S)N1CCN(C(=S)SC(=S)N(C)C)CC1,31,4480,35.2,141,–,35.2,1.3 - 11.2,> 141,–,282,141,141,70.5,17.6,141,–,70.5,15,8.81
CN(C)C(=S)SC(=S)N1CCN(c2ccccc2)CC1,42,1610,76.7,76.7,–,76.7,1.3 - 9.5,> 153,–,76.7,> 153,38.3,> 153,38.3,> 153,–,> 153,21,76.7
CN(C)C(=S)SC(=S)N(C)C [BIS(DIMETHYLAMINETHIOCARBONYL)MONOSULFIDE],> 83,> 5000,60.1,240,–,60.1,1.3 - 11.2,60.1,–,240,120,60.1,60.1,120,120,–,120,> 20,120
CN(C)C(=S)SC(=S)N1CCN(C(=S)SCc2ccccc2)CC1,> 83,> 5000,60.1,60.1,–,60.1,1.3 - 11.2,120,–,120,> 120,60.1,30,30,120,–,120,> 41,7.5
CCN(C)C(=S)SC(=S)N(C)C,18,2070,56.3,225,–,56.3,1.5 - 3.8,113,–,225,113,113,28.1,113,113,–,56.3,9,113
CCCCN1CCN(C(=S)SC(=S)N(C)C)CC1,200,4100,163,163,–,163,1.3 - 9.5,163,–,81.7,163,20.4,81.7,163,163,–,81.7,50,163
CC1CCCN(C(=S)SC(=S)N(C)C)C1 (configuration not stated),60,2900,23.9,47.7,–,23.9,1.5 - 3.8,95.4,–,95.4,95.4,47.7,47.7,23.9,95.4,–,47.7,30,23.9
